# Test results as given in ChEMBL document CHEMBL3817726, “Chemically Diverse Group I p21-Activated Kinase (PAK) Inhibitors Impart Acute Cardiovascular Toxicity with a Narrow Therapeutic Window” (J Med Chem, 2016).
# Assays:
# [1] = target: Serine/threonine-protein kinase PAK 1 (Homo sapiens, UniProt Q13153); assay: Inhibition of human recombinant N-terminal 6-His-tagged PAK1 kinase domain (249 to 545 residues) expressed in Escherichia coli BL21(DE3) assessed as phosphorylation of coumarin labeled FRET peptide substrate at Ser/Thr19 preincubated for 10 mins followed by ATP addition measured after 60 mins by Z'-LYTE assay
# Sequence of Serine/threonine-protein kinase PAK 1 (Q13153 whole entry, the tested form may be a part): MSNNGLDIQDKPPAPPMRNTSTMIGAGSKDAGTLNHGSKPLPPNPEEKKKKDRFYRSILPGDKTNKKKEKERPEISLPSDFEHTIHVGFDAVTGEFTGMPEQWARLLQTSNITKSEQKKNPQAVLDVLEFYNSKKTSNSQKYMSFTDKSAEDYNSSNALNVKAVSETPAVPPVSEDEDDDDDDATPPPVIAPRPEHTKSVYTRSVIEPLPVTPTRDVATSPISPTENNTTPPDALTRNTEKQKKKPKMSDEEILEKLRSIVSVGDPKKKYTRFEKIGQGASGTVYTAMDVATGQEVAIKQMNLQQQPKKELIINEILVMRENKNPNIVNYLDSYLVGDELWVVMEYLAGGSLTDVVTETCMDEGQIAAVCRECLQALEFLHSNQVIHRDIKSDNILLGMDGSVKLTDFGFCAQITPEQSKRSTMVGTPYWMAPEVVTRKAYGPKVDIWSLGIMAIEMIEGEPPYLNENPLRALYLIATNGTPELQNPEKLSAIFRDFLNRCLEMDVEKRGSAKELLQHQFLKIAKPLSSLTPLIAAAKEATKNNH
# Homo sapiens = organism: Homo sapiens; assay: Selectivity for human recombinant N-terminal 6-His-tagged PAK1 kinase domain (249 to 545 residues) over LCK (unknown origin)
# [2] = target: Serine/threonine-protein kinase PAK 1/PAK 2 (Homo sapiens, UniProt Q13177+Q13153); assay: Inhibition of PAK1/2 in human EBC1 cells assessed as phosphorylation of MEK1 at serine 298 after 2 hrs by HTRF assay; assay type: cell-based
# [3] = Lipophilicity, log D of the compound at pH 7.4; assay type: physicochemical; conditions: buffer
# [4] = Kinetic solubility of the compound at pH 7.4; assay type: physicochemical; conditions: buffer, read-out: Kinetic_solubility
# [5] = Apparent permeability across apical to basolateral side in MDCK cells at 10 uM after 60 mins; assay type: ADME, cell-based, Canis lupus familiaris; conditions: dog
# [6] = Efflux ratio of permeability across basolateral to apical side over apical to basolateral side in MDCK cells at 10 uM after 60 mins; assay type: ADME, cell-based, Canis lupus familiaris; conditions: dog
# [7] = target: Serine/threonine-protein kinase PAK 2 (Homo sapiens, UniProt Q13177); assay: Inhibition of human recombinant PAK2 assessed as phosphorylation of coumarin labeled FRET peptide substrate at Ser/Thr19 preincubated for 10 mins followed by ATP addition measured after 60 mins by Z'-LYTE assay
# Sequence of Serine/threonine-protein kinase PAK 2 (Q13177 whole entry): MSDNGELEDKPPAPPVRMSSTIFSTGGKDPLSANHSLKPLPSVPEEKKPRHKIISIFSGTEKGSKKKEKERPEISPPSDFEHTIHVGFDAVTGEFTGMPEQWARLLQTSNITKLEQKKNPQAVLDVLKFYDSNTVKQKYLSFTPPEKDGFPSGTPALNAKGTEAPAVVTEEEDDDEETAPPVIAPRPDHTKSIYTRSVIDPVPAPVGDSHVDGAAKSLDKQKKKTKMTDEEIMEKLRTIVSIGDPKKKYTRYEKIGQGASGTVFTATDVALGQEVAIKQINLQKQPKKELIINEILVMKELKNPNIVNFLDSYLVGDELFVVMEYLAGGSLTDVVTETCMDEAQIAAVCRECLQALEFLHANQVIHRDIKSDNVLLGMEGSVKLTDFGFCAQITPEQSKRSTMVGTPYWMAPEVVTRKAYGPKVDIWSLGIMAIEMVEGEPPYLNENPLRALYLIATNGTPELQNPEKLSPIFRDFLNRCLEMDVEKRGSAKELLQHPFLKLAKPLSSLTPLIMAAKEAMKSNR
# [8] = Fraction unbound in mouse plasma at 12.5 to 25 mg/kg, po; assay type: ADME, organism-based
# [9] = Cmax associated with acute adverse effect in mouse at 12.5 to 25 mg/kg, po; assay type: ADME, organism-based; conditions: in vivo
# Outline: (§1)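 Mouse tolerability studies tested multiple doses, given orally or intraperitoneally. Plasma drug concentrations were measured, including at a 15 min time point. The minimum concentration associated with adverse clinical signs or death was taken as the adverse Cmax and was converted to an unbound value.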
# Mus musculus [10] = assay: fCmax associated with acute adverse effect in mouse at 12.5 to 25 mg/kg, po; assay type: ADME, organism-based; conditions: in vivo
# Outline: (§2)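 Mouse tolerability studies at multiple doses, oral or intraperitoneal. Minimum unbound plasma concentration associated with adverse effects (total Cmax converted to unbound) compared with IC50 for inhibition of MEK1 S298 phosphorylation in cells.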
# [11] = Ratio of fCmax associated with acute adverse effect in mouse at 12.5 to 25 mg/kg, po to IC50 for PAK1/2-mediated phosphorylation of MEK1 at serine 298 in human EBC1 cells
# Outline: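 Mice were dosed at multiple levels, orally or intraperitoneally, and monitored for acute adverse signs. The minimum unbound plasma Cmax associated with adverse effects was converted from total drug concentration and compared with the cellular IC50 for phospho-MEK1 S298 inhibition.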
# [12] = Plasma concentration in mouse at 25 mg/kg, po at 15 mins; assay type: ADME, organism-based
# Mus musculus [13] = assay: Toxicity in mouse assessed as mortality at 25 mg/kg, po after 2 hrs; assay type: organism-based; conditions: in vivo
# Outline: (§3)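 Mouse tolerability study at multiple oral doses, with lethality and clinical signs monitored after dosing. Plasma drug concentrations were measured, and the minimum unbound concentration linked to adverse effects was compared with the cellular pMEK S298 IC₅₀.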
# Mus musculus [14] = assay: Toxicity in mouse assessed as mortality at 12.5 mg/kg, po after 0.25 hrs; assay type: organism-based; conditions: in vivo
# Mus musculus [15] = assay: Toxicity in mouse assessed as mortality at 12.5 mg/kg, po after 0.5 hrs; assay type: organism-based; conditions: in vivo; outline: as §3
# [16] = Plasma concentration in mouse at 12.5 mg/kg, po at 0.5 hrs; assay type: ADME, organism-based
# [17] = Plasma concentration in mouse at 25 mg/kg, po at 0.25 hrs
# Plasma = assay: Unbound drug concentration in mouse plasma at 25 mg/kg, po at 0.25 hrs; conditions: in vivo
# [18] = Cmax associated with acute adverse effect in rat; assay type: ADME, organism-based; conditions: in vivo
# Rattus norvegicus [19] = organism: Rattus norvegicus; assay: fCmax associated with acute adverse effect in rat; assay type: ADME, organism-based; conditions: in vivo
# Rattus norvegicus [20] = organism: Rattus norvegicus; assay: Toxicity in rat assessed as slow blood flow; assay type: organism-based; conditions: in vivo
# Rattus norvegicus [21] = organism: Rattus norvegicus; assay: Toxicity in rat assessed as darkened blood; assay type: organism-based; conditions: in vivo
# Rattus norvegicus [22] = organism: Rattus norvegicus; assay: Toxicity in rat assessed as hypoactivity; assay type: organism-based; conditions: in vivo
# Rattus norvegicus [23] = organism: Rattus norvegicus; assay: Toxicity in rat assessed as hunched posture; assay type: organism-based; conditions: in vivo
# Mus musculus [24] = assay: Toxicity in mouse assessed as slow blood flow at 60 to 80 mg/kg, po; assay type: organism-based; conditions: in vivo
# Mus musculus [25] = assay: Toxicity in mouse assessed as darkened blood at 60 to 80 mg/kg, po; assay type: organism-based; conditions: in vivo
# Mus musculus [26] = assay: Toxicity in mouse assessed as hypoactivity at 60 to 80 mg/kg, po; assay type: organism-based; conditions: in vivo
# Mus musculus [27] = assay: Toxicity in mouse assessed as hunched posture at 60 to 80 mg/kg, po; assay type: organism-based; conditions: in vivo
# [28] = Fraction unbound in mouse plasma at 60 to 80 mg/kg, po; assay type: ADME, organism-based
# [29] = Cmax associated with acute adverse effect in mouse at 60 to 80 mg/kg, po; assay type: ADME, organism-based; conditions: in vivo; outline: as §1
# Mus musculus [30] = assay: fCmax associated with acute adverse effect in mouse at 60 to 80 mg/kg, po; assay type: ADME, organism-based; conditions: in vivo; outline: as §2
smiles,measurement,setting,value
CNc1ncc2cc(-c3ccc(-n4cccc(C)c4=O)cc3Cl)c(=O)n(CCC3(F)CN(C)C3)c2n1,Ki,[1],0.95 nM
same,Selectivity ratio,Homo sapiens,57
same,IC50,[2],33 nM
same,logD,[3],1.8
same,solubility kinetic,[4],117 µM
same,"Papp A→B at 1 h, 10 µM",[5],6.9 ×10⁻⁶ cm/s
same,"efflux ratio at 1 h, 10 µM",[6],2
same,Ki,[7],2 nM
same,fraction unbound,[8],0.032
same,Cmax,[9],2800 nM
same,fCmax,Mus musculus [10],0.088 µM
same,Ratio,[11],1
same,concentration at 0.25 h,[12],2800 nM
same,Activity,Mus musculus [13],Toxic
same,Activity,Mus musculus [14],Toxic
same,Activity,Mus musculus [15],Toxic
same,concentration at 0.5 h,[16],1890 nM
same,concentration at 0.25 h,[17],2240 nM
same,Cp(f),Plasma,88 nM
CCn1c(=O)c(-c2ccc(-c3cncc(C)n3)cc2Cl)cc2cnc(NCCC3CCN(C)CC3)nc21,Cmax,[18],4 µM
same,fCmax,Rattus norvegicus [19],0.076 µM
same,Activity,Rattus norvegicus [20],Toxic
same,Activity,Rattus norvegicus [21],Toxic
same,Activity,Rattus norvegicus [22],Toxic
same,Activity,Rattus norvegicus [23],Toxic
same,Activity,Mus musculus [24],Toxic
same,Activity,Mus musculus [25],Toxic
same,Activity,Mus musculus [26],Toxic
same,Activity,Mus musculus [27],Toxic
same,fraction unbound,[28],0.017
same,Cmax,[29],16 µM
same,fCmax,Mus musculus [30],0.27 µM
